Published values collected from several papers.
Protocols differ between the studies behind these lines.
PIK3CA I800L: Phosphatidylinositol 4,5-bisphosphate 3-kinase catalytic subunit alpha isoform (PIK3CA, Homo sapiens, UniProt P42336, I800L)
PIK3CA E545A: Phosphatidylinositol 4,5-bisphosphate 3-kinase catalytic subunit alpha isoform (PIK3CA, Homo sapiens, UniProt P42336, E545A)
PIK3CA H1047L: Phosphatidylinositol 4,5-bisphosphate 3-kinase catalytic subunit alpha isoform (PIK3CA, Homo sapiens, UniProt P42336, H1047L)
PIK3CA: Phosphatidylinositol 4,5-bisphosphate 3-kinase catalytic subunit alpha isoform (PIK3CA, Homo sapiens, UniProt P42336)
PIK3CA C420R: Phosphatidylinositol 4,5-bisphosphate 3-kinase catalytic subunit alpha isoform (PIK3CA, Homo sapiens, UniProt P42336, C420R)
PIK3CA Q546K: Phosphatidylinositol 4,5-bisphosphate 3-kinase catalytic subunit alpha isoform (PIK3CA, Homo sapiens, UniProt P42336, Q546K)
PIK3CA E542K: Phosphatidylinositol 4,5-bisphosphate 3-kinase catalytic subunit alpha isoform (PIK3CA, Homo sapiens, UniProt P42336, E542K)
PIK3CA E545K: Phosphatidylinositol 4,5-bisphosphate 3-kinase catalytic subunit alpha isoform (PIK3CA, Homo sapiens, UniProt P42336, E545K)
PIK3CA H1047Y: Phosphatidylinositol 4,5-bisphosphate 3-kinase catalytic subunit alpha isoform (PIK3CA, Homo sapiens, UniProt P42336, H1047Y)

SMILES	target	effect on	technique	concentration	remaining binding
COc1ccnn2ncc(-c3ccnc(N(C)C)n3)c12	PIK3CA I800L	binding		1 µM	94%
COCCOc1nc(-c2ccc(Cl)nc2)nc2c1CN(C(=O)c1ncn3ccccc13)CC2	PIK3CA E545A	cell-free assay	competition with immobilised ligand	0.1 µM	100%
CN1CCN(c2ccc(Nc3nccc(-c4ccccc4)n3)cc2C(F)(F)F)CC1	PIK3CA H1047L	binding		10 µM	55%
CCN1CCN(Cc2ccc(C(=O)Nc3ccc(C)c(Oc4ccc5c(c4)CC(=O)N5)c3)cc2C(F)(F)F)CC1	PIK3CA	binding	competition with immobilised ligand	1 µM	86%
CNCc1ccccc1-c1csc([C@H](C)Nc2nc(C)nc3cc(OC)c(OC)cc23)c1	PIK3CA I800L	cell-free assay	competition with immobilised ligand	1 µM	81%
CC(C)(C)c1ccc(-c2nc(CBr)nn2-c2cccc(O)c2)cc1	PIK3CA	cell-free assay	competition with immobilised ligand	10 µM	80%
CN(C)c1ncc(F)c(-c2cnn3ncccc23)n1	PIK3CA C420R	binding		1 µM	46%
O=C(NCCCC1CCCCC1)c1ccc(CNC(=O)c2cnn(-c3ccccc3)c2C(F)(F)F)cc1	PIK3CA H1047L	cell-free assay	competition with immobilised ligand	0.1 µM	86%
O=C(NCCCN1CCOCC1)c1ccc(Nc2nccc(-c3cc4ccccc4s3)n2)cc1	PIK3CA Q546K	binding	competition with immobilised ligand	1 µM	81%
CS(=O)(=O)N1CCCC(NC(=O)[C@H](CCC2CCCCC2)NC(=O)c2ccc(CNC(=O)c3cnc4ccccn34)cc2)C1 (some centres unmarked)	PIK3CA H1047L	cell-free assay	competition with immobilised ligand	0.1 µM	100%
O=C(c1ccc(Nc2ncc(Cl)c(-c3ccc(Cl)s3)n2)cc1)N1CCC(N2CCCC2)CC1	PIK3CA H1047L	binding	competition with immobilised ligand	1 µM	100%
CO[C@@H](C)c1c(Nc2ccc([C@H](N(C)C(=O)C3CCS(=O)(=O)CC3)C(F)(F)F)cc2)cnc2cc(Cl)nn12	PIK3CA C420R	cell-free assay	competition with immobilised ligand	1 µM	93%
COc1ncc2cc3ccccc3nc2c1C#N	PIK3CA I800L	cell-free assay	competition with immobilised ligand	5 µM	86%
CNC(=O)[C@@H]1CC[C@@H](n2c(-c3ccc4cnccc4c3)nc3ccc(C(=O)NCc4cccc(C(N)=O)c4)cc32)C1	PIK3CA E542K	binding	competition with immobilised ligand	1 µM	100%
C=CC(=O)N1CCC(C(=O)NCC(=O)N2CCN(c3nc(-c4cnc(N)nc4C(F)F)nc(N4CCOCC4)n3)CC2)CC1	PIK3CA Q546K	binding	competition with immobilised ligand	1 µM	0%
C[C@H]1CCN(c2nccc(-c3cnn4ncccc34)n2)C1	PIK3CA H1047L	binding		1 µM	69%
O=C(Nc1c[nH]nc1C(=O)NC1CCNCC1)c1cc(F)cc(F)c1	PIK3CA I800L	binding	competition with immobilised ligand	1 µM	81%
O=C(NCCCN1CCOCC1)c1ccc(Nc2ncc(Cl)c(-c3ccc(Cl)s3)n2)cc1	PIK3CA I800L	binding	competition with immobilised ligand	1 µM	85%
Nc1ncc2c(n1)-c1c([nH]c3ccc(C#CC4CC4)cc13)CCCC2	PIK3CA H1047L	binding	competition with immobilised ligand	1 µM	80%

SMILES	target	effect on	technique	concentration	remaining binding
Cc1cnc(Nc2ccc(C(=O)N3CCC(N4CCCC4)CC3)cc2)nc1-c1cc2ccccc2s1	PIK3CA C420R	binding	competition with immobilised ligand	1 µM	83%
Cc1cc(-c2cc(C(F)(F)F)ccc2O[C@H]2C[C@@]2(CNS(=O)(=O)c2ccc([N+](=O)[O-])cc2)c2ccc(F)cc2F)[nH]n1	Phosphatidylinositol 4,5-bisphosphate 3-kinase catalytic subunit alpha isoform (PIK3CA, Homo sapiens, UniProt P42336, M1043I)	cell-free assay	competition with immobilised ligand	0.3 µM	8.1%
CC1CCCN1c1nccc(-c2cnn3ncccc23)n1 (centres unmarked)	PIK3CA E542K	binding		1 µM	43%
CN1CCN(c2ccc(Nc3nccc(-c4cccc([N+](=O)[O-])c4)n3)cc2C(F)(F)F)CC1	PIK3CA E545A	binding		10 µM	58%
CCN(CC)Cc1cc(Nc2ccnc3cc(Cl)ccc23)ccc1O	PIK3CA	cell-free assay	competition with immobilised ligand	0.1 µM	97%
CN(CCCC(F)(F)F)c1nccc(-c2cnn3ncccc23)n1	PIK3CA H1047L	binding		1 µM	100%
O=C(c1ccc(Nc2ncc(Cl)c(-c3cc4ccccc4s3)n2)cc1)N1CCC(N2CCCC2)CC1	PIK3CA E542K	binding	competition with immobilised ligand	1 µM	97%
O=C(N1CCS(=O)(=O)CC1)N1C[C@H](c2ccc(OC(F)(F)F)cc2)C[C@H](c2nc(C3CC3)no2)C1	PIK3CA Q546K	cell-free assay	competition with immobilised ligand	1 µM	83%
COc1cnc(Nc2cccc(S(N)(=O)=O)c2)nc1N1CCN(c2ccccc2)C(=O)C1	PIK3CA E545K	binding	competition with immobilised ligand	1 µM	65%
O=C(NCC1CCOCC1)c1n[nH]cc1NC(=O)c1c(F)cccc1F	PIK3CA I800L	binding	competition with immobilised ligand	1 µM	77%
C[C@@H](c1ccc(-n2cnc3c(N)ncnc32)cc1)N1CCc2nn(C)c(Cc3ccccc3)c2C1=O	PIK3CA H1047Y	binding	competition with immobilised ligand	0.1 µM	78%
c1cncc(-c2cccc(Nc3nccc(NC4CCCCC4)n3)c2)c1	PIK3CA C420R	binding	competition with immobilised ligand	10 µM	73%
COc1cnc(Nc2cccc(S(N)(=O)=O)c2)nc1N1CCN(c2ccccc2)CC1	PIK3CA C420R	binding	competition with immobilised ligand	1 µM	95%
CN(C)c1nccc(-c2cnc3ncccn23)n1	PIK3CA E545K	binding		1 µM	82%
Cc1c(C(=O)O)cc(-c2ccc(C3CCNCC3)cc2)c2ccc(-c3ccc(C(F)(F)F)cc3)cc12	PIK3CA H1047Y	cell-free assay	competition with immobilised ligand	1 µM	100%
N[C@@H]1CCN(c2nccc(-c3cnn4ncccc34)n2)C1	PIK3CA H1047Y	binding		1 µM	91%
CN([C@@H]1CCc2c(CC(=O)O)c3cc(S(C)(=O)=O)ccc3n2C1)S(=O)(=O)c1ccc(F)cc1	PIK3CA Q546K	cell-free assay	competition with immobilised ligand	1 µM	100%
O=C(c1ccc(Nc2nccc(-c3cc4ccccc4s3)n2)cc1)N1CCC(N2CCCC2)CC1	PIK3CA E545K	binding	competition with immobilised ligand	1 µM	82%
CN(c1nccc(-c2cnn3ncccc23)n1)C1CC1	PIK3CA E545K	binding		1 µM	100%
